Measured values reported in ChEMBL document CHEMBL1148122, “Sesquiterpenoids from Tithonia diversifolia with potential cancer chemopreventive activity” (J Nat Prod, 2002).
Converted amounts (≈) assume the structure as drawn. The source made the active and inactive calls. The rule behind the calls is not given here.

Tests used:
HL-60 = assay: Induction of cell differentiation of human HL60 cells at 4 ug/mL after 4 days by non-specific esterase determination; assay type: functional, cell-based; conditions: for % differentiation: HL-60, 96 h
Outline: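 HL-60 cells kept in RPMI 1640 with 10% fetal calf serum and penicillin/streptomycin at 37 °C, 5% CO2. Cells at 1.2 × 10^5 cells/mL, preincubated 18 h, then added to compounds in DMSO (final 0.1% v/v). After 4 days, α-naphthyl acetate esterase was stained cytochemically, ≥200 cells counted microscopically in duplicate, and the % differentiated cells recorded.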

Col2 = assay: Antiproliferative activity against human Col2 cells after 3 days by sulforhodamine B assay; assay type: functional, cell-based; conditions: for IC50: Col2, 72 h
Outline: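 Col2 human colon cancer cells grown in MEME with 10% NEAA, antibiotic-antimycotic and 10% FBS at 37 °C, 5% CO2. Exponentially growing cells were added to wells containing compounds in DMSO and grown 3 days. Cells were then TCA-fixed and stained with 0.4% SRB in 1% acetic acid, and the dye was solubilized in 0.1 M Tris. Absorbance read at 515 nm; % growth calculated against day-0 and DMSO-control absorbances.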

[1] = Inhibition of 7,12-dimethylbenz[a]anthracene-induced preneoplastic lesions in a BALB/c mouse mammary gland culture at 10 ug/mL treated for 10 days before DMBA-challenge measured after 14 days; assay type: functional, tissue-based
Outline: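 BALB/c female mice were primed 9 days with estradiol (1 µg) and progesterone (1 mg). Second thoracic mammary glands were cultured 10 days at 37 °C in 95% O2/5% CO2 in Waymouth's 752/1 MB medium with insulin, prolactin, aldosterone and hydrocortisone. DMBA 2 µg/mL was given at 72–96 h and compounds on days 1–10. Glands then regressed 14 days with insulin only and were scored for lesion incidence. % inhibition is relative to the DMBA control.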

SMILES | Activity (HL-60) | Activity (Col2) | % differentiation (HL-60) [%] | IC50 (Col2) [µg/mL] | % inhibition [1] [%]
C=C(C(=O)OC)[C@@H]1CC[C@@]2(C)CC[C@@H](OC(C)=O)[C@@](C)(O)[C@@H]2C1 | inactive | inactive |  |  | 
C=C1C(=O)O[C@@H]2C[C@H](C)[C@]3(O)O[C@@](C)(C[C@H]3O)C[C@@H](OC(=O)C(C)C)[C@@H]12 |  |  | < 10 | > 20 | 
C=C1C(=O)O[C@H]2[C@H]1[C@H](OC(=O)C(C)C)C[C@@]1(C)[C@H](O)C[C@H](OC(C)=O)C(=C)[C@H]21 |  |  | 33.9 | 5.9 (≈ 15 µM) | 63
C=C1C(=O)O[C@@H]2C[C@H](C)[C@@]3(O)C[C@H](O)[C@@](C)(C[C@@H](OC(=O)C(C)C)[C@@H]12)O3 | inactive | inactive |  |  | 
C=C1C(=O)O[C@H]2[C@H]1[C@H](OC(=O)C(C)C)C[C@@](C)(O)[C@@H]1CC(=O)[C@@](C)(O)[C@H]21 |  |  | 32.4 | 18.9 (≈ 51.6 µM) | 48.7
COC(=O)/C=C/[C@@H]1CC[C@@]2(C)CC[C@@H](OC(C)=O)[C@@](C)(O)[C@@H]2C1 |  |  | < 10 | > 20 | 
C=C1C(=O)O[C@@H]2/C=C(/C)C(=O)/C=C/[C@](C)(O)C[C@@H](OC(=O)C(C)C)[C@@H]12 [TAGITININ C] |  |  | 20 | 0.7 (≈ 2.01 µM) | 44.4
C=C1C(=O)O[C@H]2[C@H]1[C@H](OC(=O)C(C)C)C[C@@]1(C)[C@H](O)C[C@H](OC(C)=O)[C@@](C)(O)[C@H]21 [TITHOFOLINOLIDE] |  |  | 37.4 | > 20 | 40.2
C=C1C(=O)O[C@@H]2C[C@H](C)[C@@]3(O)CC[C@@](C)(C[C@@H](OC(=O)C(C)C)[C@@H]12)O3 | inactive | inactive |  |  | 
C=C1C(=O)O[C@@H]2/C=C(/C)C(=O)[C@@H]3O[C@H]3[C@](C)(O)C[C@@H](OC(=O)C(C)C)[C@@H]12 |  |  | < 10 | 1.7 (≈ 4.67 µM) | 44.4
